Screens as filed in PubChem BioAssay.
IDH1 mut inh: IDH1 R132H (human) inhibition; O75874; IDH1 R132H reductase, diaphorase/resazurin fluorescence, 60 min; inhibition, % at 10 µM; actives 0.18% (n = 70,000); in the data active = inhibition above about 34%; inconclusive = no clear call, values can overlap the other calls; inactive = below about 11%;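 also: 0% = DMSO and 100% = no enzyme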
Target sequence (O75874 whole entry R132H): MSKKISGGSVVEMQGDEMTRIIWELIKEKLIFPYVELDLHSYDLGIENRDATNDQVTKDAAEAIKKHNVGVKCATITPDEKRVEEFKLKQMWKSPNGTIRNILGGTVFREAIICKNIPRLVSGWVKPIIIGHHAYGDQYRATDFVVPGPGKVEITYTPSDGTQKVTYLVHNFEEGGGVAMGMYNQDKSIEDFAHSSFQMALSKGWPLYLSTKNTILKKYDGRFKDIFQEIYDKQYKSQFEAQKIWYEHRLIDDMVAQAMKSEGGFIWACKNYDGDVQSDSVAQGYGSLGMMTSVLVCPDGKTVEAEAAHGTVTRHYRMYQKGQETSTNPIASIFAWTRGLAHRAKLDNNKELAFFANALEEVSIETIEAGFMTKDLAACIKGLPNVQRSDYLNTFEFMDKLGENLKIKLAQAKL
T cruzi growth-1: blocks T. cruzi growth in NIH3T3 culture. T. cruzi beta-gal in NIH3T3, GalScreen luminescence, 90 h. inhibition, % at 8.34 µM. actives 5.9% (n = 77,000). AID 624255;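 active = mean inhibition above about 93%, with at least 55% of replicates each passing it, limit read from the data, passing the limit was not always enough; inconclusive = only one of those two conditions holds; inactive = neither condition holds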
GASC1 inh: inhibitors of human demethylase GASC-1 KDM4C; Q9H3R0; GST-KDM4C 2-372, H3K9me3 peptide, LANCE TR-FRET; inhibition, % at 12.5 µM; actives 0.15% (n = 96,000); AID 720574;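 active = mean replicate inhibition above about 25%, with at least 55% of replicates also reaching it, limit read from the data, passing the limit was not always enough; inconclusive = only one of those two conditions met; inactive = neither condition met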
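Material: N-terminal GST-fused human GASC-1 (KDM4C) fragment, residues 2-372. Input: 10 nM enzyme. Incubation: enzyme reaction 30 min, then detection 60 min, both room temperature. Doses: one test concentration per compound. Read-out basis: inhibition from TR-FRET ratio decrease. Detection: LANCE TR-FRET, excitation 340 nm, emissions 618 and 671 nm.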
T cruzi growth-2: Trypanosoma cruzi proliferation inhibition. shares compounds with T cruzi growth-1. T. cruzi beta-gal in NIH3T3, GalScreen luminescence, 90 h. inhibition, % at 8.35 µM. actives 72% (n = 5,600). AID 651739;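 active = mean replicate inhibition above about 95% and at least 55% of replicates individually reaching it, limit read from the data; inconclusive = only one of the two criteria is met; inactive = neither criterion is met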
T cruzi growth-3: inhibitors of T. cruzi proliferation; shares compounds with T cruzi growth-1; T. cruzi beta-gal in NIH3T3, GalScreen luminescence, 90 h; inhibition, % at 2.09 µM; actives 21% (n = 5,600);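 active = mean inhibition above about 95%, with at least 55% of replicates also reaching it, limit read from the data; inconclusive = meets just one of the two conditions; inactive = meets neither condition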;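 also: plate controls were neutral control median for no effect and positive control median for full effect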
NIH3T3 tox: cytotoxicity in mouse NIH/3T3 fibroblasts | shares compounds with T cruzi growth-1 | NIH/3T3 viability, CellTiter-Glo ATP luminescence, 90 h | cytotoxicity (signal decrease), % at 8.35 µM | actives 14% (n = 5,600) | AID 651742;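 active = mean signal decrease across replicates above about 35% based on untreated-well scatter, with enough replicates individually passing, limit read from the data; inconclusive = no rule stated though some were filed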;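 also: 0% = median of neutral control wells and 100% = median of positive control wells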
3T3 cytotox 2: kills mouse NIH/3T3 fibroblasts; actives 56% (n = 5,600); AID 651744; shares compounds with T cruzi growth-1; inhibition, % at 24.9 µM; NIH/3T3 viability, CellTiter-Glo ATP luminescence, 90 h;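 active = mean loss of cell viability signal at or above a set limit, and enough replicates individually reaching it; inconclusive = meets only the mean limit or only the replicate share; inactive = meets neither condition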;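 also: 0% = median of neutral control wells and 100% = median of positive control wells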
Numbers without * were called inactive; ? = inconclusive; · = no result shown; ! = repeats disagree. Only a selection was taken, and hits are over-represented in it overall.

SMILES	IDH1 mut inh	T cruzi growth-1	GASC1 inh	T cruzi growth-2	T cruzi growth-3	NIH3T3 tox	3T3 cytotox 2
Cc1cc(Nc2cnn(-c3nc4ccccc4o3)c(=O)c2Cl)ccc1Br	0.9	·	·	·	·	·	·
COc1ccc(NC(=O)Nc2ccc3c(c2)C(=O)N([C@H](C)CO)C[C@H](C)[C@@H](CN(C)S(=O)(=O)c2ccc(C)cc2)OCCCC[C@H](C)O3)cc1	15.8	60.9	3.8	·	·	·	·
O=C(C[C@H]1C[C@H]2c3cc(NC(=O)Nc4ccc(F)cc4)ccc3O[C@H]2[C@H](CO)O1)NC1CCCC1	0.2	-22.4	-2.5	·	·	·	·
Cc1ccccc1-c1ccc([C@@H]2[C@H](CO)N3CCCCN(C(=O)Nc4ccccc4)C[C@@H]23)cc1	·	-6.5	-1.8	·	·	·	·
CN(C)C(=O)C[C@@H]1CC[C@@H]2[C@H](COc3ccc(NC(=O)Nc4cccc(Cl)c4)cc3C(=O)N2C)O1	·	30.0	0.5	·	·	·	·
COc1ccc(-c2ccc([C@H]3[C@@H](CO)N4CCCCN(C(=O)c5ccc6c(c5)OCO6)C[C@@H]34)cc2)cc1	·	117.6*	0.3	107.1*	92.6	45.9*	43.2*
COc1ccc(S(=O)(=O)N(C)C[C@@H]2Oc3ccc(NC(=O)Cc4cn(C)c5ccccc45)cc3C(=O)N([C@@H](C)CO)C[C@@H]2C)cc1	-6.3	102.0*	-6.9	84.6	27.1	-5.1	46.4*
CN(C)C(=O)c1cccc(-c2ccc3c(c2)[C@H]2[C@H](CCN2C(=O)C2CCCC2)[C@H](CO)N3)c1	·	·	5.0	·	·	·	·
CO[C@@H]1CN(C)C(=O)c2cc(NC(=O)Nc3ccccc3Cl)ccc2OC[C@@H](C)N(S(=O)(=O)CC(F)(F)F)C[C@H]1C	0.4	42.7	-1.0	·	·	·	·
Cc1cccc(NC(=O)Nc2ccc3c(c2)C(=O)N(C)[C@@H]2CC[C@H](CC(=O)O)O[C@@H]2CO3)c1	·	19.2	-1.3	·	·	·	·
COc1ccc(CN(C)C[C@@H]2Oc3ccc(NC(=O)Cc4ccccc4)cc3CC(=O)N([C@@H](C)CO)C[C@H]2C)cc1	-0.8	·	-1.8	·	·	·	·
C[C@H]1CN([C@@H](C)CO)C(=O)Cc2cc(NS(=O)(=O)c3ccc(Cl)cc3)ccc2O[C@H]1CN(C)Cc1ccc(C(=O)Nc2ccccc2N)cc1	0.1	·	-1.2	·	·	·	·
C[C@@H]1CN([C@H](C)CO)C(=O)c2cc(NS(=O)(=O)c3ccc(Cl)cc3)ccc2O[C@@H](C)CCCCO[C@@H]1CN(C)S(=O)(=O)c1ccccc1	1.5	118.1*	-3.2	104.0*	92.6	-27.2	22.0
CN1CCN(C(=O)C[C@H]2C[C@H]3c4cc(NC(=O)C5CCOCC5)ccc4O[C@H]3[C@@H](CO)O2)CC1	-0.1	-15.7	1.4	·	·	·	·
COc1ccc(C#Cc2cnc3c(c2)C(=O)N([C@@H](C)CO)C[C@@H](C)[C@@H](CN(C)C(=O)Nc2cccc(OC)c2)O3)cc1	·	?	-8.8	108.8*	73.4	4.8	13.9
O=C(O[C@H]1[C@H](Oc2ccccc2COC(=O)C2(O)C=CCCC2=O)O[C@H](CO)[C@@H](O)[C@@H]1O)c1ccccc1 (stereo not given in full)	0.2	·	·	·	·	·	·
CCOC(=O)c1c(NC(=O)COc2ccccc2Br)sc(C)c1C	0.2	·	·	·	·	·	·
C[C@@H]1CN([C@@H](C)CO)S(=O)(=O)c2ccc(C#CC3CC3)cc2O[C@@H]1CN(C)C(=O)Cc1ccncc1	·	87.6	-0.9	·	·	·	·
C[C@@H]1CCCCO[C@@H](CN(C)S(=O)(=O)c2ccc(Cl)cc2)[C@H](C)CN([C@H](C)CO)C(=O)c2cc(NS(=O)(=O)c3ccccc3)ccc2O1	·	103.8	-0.6	·	·	·	·
C[C@H](CO)N1C[C@H](C)[C@H](CN(C)C(=O)Nc2cccc3ccccc23)OCCCC[C@H](C)Oc2ccc(NS(=O)(=O)c3ccc(Cl)cc3)cc2C1=O	·	95.7*	0.3	101.3*	63.4	-4.1	1.3
CO[C@H]1CN(C)C(=O)c2ccc(NC(=O)C3CC3)cc2OC[C@@H](C)N(Cc2ccc(F)cc2)C[C@H]1C	0.0	42.2	-1.1	·	·	·	·
C[C@@H]1CN([C@@H](C)CO)S(=O)(=O)c2ccc(-c3ccccc3)cc2O[C@H]1CN(C)Cc1cccc(F)c1	-1.1	121.5*	-0.6	99.2*	?	39.9*	103.0*
CC(=O)NC[C@@H]1[C@H](c2ccc(-c3cccnc3)cc2)[C@H](CO)N1C(=O)C1CC1	·	74.2	0.8	·	·	·	·
